{"source": "ChEMBL document CHEMBL1255256", "about": "“Bobel-24 activity against Cryptosporidium parvum in cell culture and in a SCID mouse model” (Antimicrob Agents Chemother, 2008)", "key": {"Cryptosporidium parvum [1]": {"system": "Cryptosporidium parvum", "test": "Antimicrobial activity against Cryptosporidium parvum infected in HCT8 cells assessed as growth inhibition rate at 22 to 90 uM after 48 hrs", "assay_type": "functional, organism-based", "conditions": "HCT-8", "procedure,_shortened": "(§1)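 HCT-8 monolayers inoculated with 8 × 10^5 oocysts/ml, then incubated with 90, 45 or 22 μM compound (DMSO stock diluted in PBS). Fixed cultures stained with rhodamine-C3C3 mAb; developmental stages (meronts, gamonts) counted per field over 30 fields, mean of four replicate wells ± SD; percent growth inhibition versus medium and inhibition score (0–4).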"}, "Cryptosporidium parvum [2]": {"system": "Cryptosporidium parvum", "test": "Antimicrobial activity against Cryptosporidium parvum infected in SCID mouse assessed as decrease in oocyst shedding at 250 mg/kg/day, po for 2 weeks and measured 3 to 7 days after treatment", "assay_type": "functional, organism-based", "procedure,_shortened": "(§2)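 Female C.B-17 SCID mice, 7 weeks old, infected orally with 1 × 10^7 oocysts in PBS; chronic infection allowed for 25 days. Compound suspended with polyvinylpyrrolidone, given orally at 250 (n=10) or 125 (n=10) mg/kg/day for 2 weeks; controls were PVP in water and untreated mice. Oocysts per 50 μl concentrated feces counted by IIF every 3 days; ANOVA with LSD.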"}, "Cryptosporidium parvum [3]": {"system": "Cryptosporidium parvum", "test": "Antiparasitic activity against Cryptosporidium parvum infected into human HCT-8 cells assessed as growth inhibition at 90 uM after 48 hrs", "assay_type": "functional", "conditions": "HCT-8, 48 h, read-out: GI", "procedure,_shortened": "(§3)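 Confluent HCT-8 monolayers inoculated with 8 × 10^5 excysted oocysts/ml, then infected cells treated with 90 μM compound (DMSO stock diluted in PBS) at 37°C in 5% CO2 (24 h per table footnote; 48 h per text). Fixed cells stained with rhodamine-labeled C3C3 mAb; meronts and gamonts counted in 30 fields/well, four replicate wells; percent inhibition and inhibition score versus medium control.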"}, "Cryptosporidium parvum [4]": {"system": "Cryptosporidium parvum", "test": "Antimicrobial activity against Cryptosporidium parvum infected in HCT8 cells assessed as growth inhibition at 90 uM pretreated for 30 min before infection measured after 48 hrs", "assay_type": "functional", "conditions": "HCT-8, read-out: GI", "procedure,_shortened": "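HCT-8 cells preincubated with 90 μM compound at 37°C for 30 min, then infected with excysted oocysts (8 × 10^5/ml). Meronts and gamonts counted after rhodamine-C3C3 mAb staining, 30 fields/well, four replicate wells; percent inhibition versus medium control and inhibition score.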"}, "Cryptosporidium parvum [5]": {"system": "Cryptosporidium parvum", "test": "Antimicrobial activity against Cryptosporidium parvum infected in SCID mouse assessed as decrease in oocyst shedding at 125 mg/kg/day, po for 2 weeks and measured 3 to 7 days after treatment", "assay_type": "functional, organism-based", "procedure,_shortened": "as §2"}, "Cryptosporidium parvum [6]": {"system": "Cryptosporidium parvum", "test": "Antiparasitic activity against Cryptosporidium parvum infected into human HCT-8 cells assessed as growth inhibition at 45 uM after 48 hrs", "assay_type": "functional", "conditions": "HCT-8, 48 h, read-out: GI", "procedure,_shortened": "as §1"}, "Cryptosporidium parvum [7]": {"system": "Cryptosporidium parvum", "test": "Antimicrobial activity against Cryptosporidium parvum DE infected in HCT8 cells assessed as growth inhibition at 90 uM after 24 hrs", "assay_type": "functional", "conditions": "HCT-8, 24 h, read-out: GI", "procedure,_shortened": "as §3"}, "Cryptosporidium parvum [8]": {"system": "Cryptosporidium parvum", "test": "Antiparasitic activity against Cryptosporidium parvum sprozoites assessed as growth inhibition at 90 uM after 48 hrs", "assay_type": "functional", "conditions": "read-out: GI", "procedure,_shortened": "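Excysted sporozoite suspension incubated with 90 μM compound at 37°C for 30 min, then used to infect confluent HCT-8 monolayers. Developmental stages counted after rhodamine-C3C3 mAb staining, 30 fields/well, four replicate wells; percent inhibition versus medium control and inhibition score.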"}, "HCT-8": {"system": "HCT-8", "test": "Cytotoxicity against human HCT8 cells assessed as cell viability by MTT assay", "assay_type": "cell-based", "procedure,_shortened": "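HCT-8 cells exposed to compound and viability measured by MTT assay as percent viable cells.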"}, "Cryptosporidium parvum [9]": {"system": "Cryptosporidium parvum", "test": "Antiparasitic activity against Cryptosporidium parvum infected into human HCT-8 cells assessed as growth inhibition at 22 uM after 48 hrs", "assay_type": "functional", "conditions": "HCT-8, 48 h, read-out: GI", "procedure,_shortened": "as §1"}, "Cryptosporidium parvum [10]": {"system": "Cryptosporidium parvum", "test": "Antimicrobial activity against Cryptosporidium parvum infected in SCID mouse assessed as decrease in oocyst shedding at 125 mg/kg/day, po for 2 weeks and measured every 3 days during treatment", "assay_type": "functional, organism-based", "procedure,_shortened": "as §2"}, "Cryptosporidium parvum [11]": {"system": "Cryptosporidium parvum", "test": "Antimicrobial activity against Cryptosporidium parvum infected in HCT8 cells assessed as decrease in parasite count at 22 to 90 uM after 48 hrs", "assay_type": "functional, organism-based", "conditions": "HCT-8", "procedure,_shortened": "as §1"}}, "note": "Activity calls are given as the source filed them. No cut-off for these calls is given here.", "data": [{"smiles": "Oc1c(I)cc(I)cc1I", "values": [{"measurement": "Activity", "setting": "Cryptosporidium parvum [1]", "result": "Dose-dependent effect"}, {"measurement": "Activity", "setting": "Cryptosporidium parvum [2]", "result": "inactive"}, {"measurement": "inhibition of growth at 90 µM", "setting": "Cryptosporidium parvum [3]", "result": 96.5, "unit": "%"}, {"measurement": "inhibition of growth at 90 µM", "setting": "Cryptosporidium parvum [4]", "result": 36, "unit": "%"}, {"measurement": "Activity", "setting": "Cryptosporidium parvum [5]", "result": "inactive"}, {"measurement": "inhibition of growth at 45 µM", "setting": "Cryptosporidium parvum [6]", "result": 92.5, "unit": "%"}, {"measurement": "inhibition of growth at 90 µM", "setting": "Cryptosporidium parvum [7]", "result": 99.6, "unit": "%"}, {"measurement": "inhibition of growth at 90 µM", "setting": "Cryptosporidium parvum [8]", "result": 27.8, "unit": "%"}, {"measurement": "Activity", "setting": "HCT-8", "result": "Non-toxic"}, {"measurement": "inhibition of growth at 22 µM", "setting": "Cryptosporidium parvum [9]", "result": 50.1, "unit": "%"}, {"measurement": "Activity", "setting": "Cryptosporidium parvum [10]", "result": "Active"}, {"measurement": "Activity", "setting": "Cryptosporidium parvum [11]", "result": "Dose-dependent effect"}]}]}
